Measurements published in ChEMBL document CHEMBL1143652, “Joys of molecules. 2. Endeavors in chemical biology and medicinal chemistry” (J Med Chem, 2005).

Key:
Somatostatin receptor = test: Binding affinity for SRIF (somatostatin) receptor; assay type: protein assay
1A9 = test: Inhibitory concentration against ovarian carcinoma 1A9 cell growth; assay type: functional, cell-based; details: Homo sapiens
1A9/ptx-22 [1] = test: (§1) Inhibitory concentration against beta-tubulin mutant 1A9PTX22 cell line; assay type: functional, cell-based; details: Homo sapiens
1A9/ptx-22 [2] = test: as §1; assay type: functional, cell-based; details: Homo sapiens; remark: listed apart in the source
1A9/ptx-10 [3] = test: (§2) Inhibitory concentration against beta-tubulin mutant 1A9PTX10 cell growth; assay type: functional, cell-based; details: Homo sapiens
1A9/ptx-10 [4] = test: as §2; assay type: functional, cell-based; details: Homo sapiens; remark: listed apart in the source
[5] = molecular target: Tubulin beta-4B chain (Homo sapiens) (UniProt P68371); test: Percent […] of tubulin by the compound; assay type: functional
Tubulin beta-4B chain (Homo sapiens), sequence (P68371 whole entry): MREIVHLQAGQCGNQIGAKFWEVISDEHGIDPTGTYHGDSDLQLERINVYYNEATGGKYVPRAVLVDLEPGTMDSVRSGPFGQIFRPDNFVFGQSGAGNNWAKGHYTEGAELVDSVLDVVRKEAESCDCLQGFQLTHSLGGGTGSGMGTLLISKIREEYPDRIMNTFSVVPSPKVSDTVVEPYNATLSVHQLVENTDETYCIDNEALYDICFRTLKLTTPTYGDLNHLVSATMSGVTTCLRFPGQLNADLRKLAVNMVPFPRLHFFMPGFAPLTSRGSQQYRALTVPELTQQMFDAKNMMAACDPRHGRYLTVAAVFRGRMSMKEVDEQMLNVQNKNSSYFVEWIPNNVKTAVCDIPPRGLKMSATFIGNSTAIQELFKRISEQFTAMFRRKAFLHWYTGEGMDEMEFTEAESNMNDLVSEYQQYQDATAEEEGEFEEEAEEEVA
Method in brief: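 Tubulin polymerization was read as percent polymerization, with test drug at 100 µM and a 90 min incubation.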

Nucleic Acid = test: Binding affinity towards DNA extracted from MOLT-4 cells; assay type: cell-free; details: Homo sapiens

Compound | IC50 (Somatostatin receptor) | IC50 (1A9) | IC50 (1A9/ptx-22 [1]) | IC50 (1A9/ptx-22 [2]) | IC50 (1A9/ptx-10 [3]) | IC50 (1A9/ptx-10 [4]) | TP [5] | K obs (Nucleic Acid)
NCCCCCOCC1OC(OCCc2cc3ccccc3[nH]2)CC(OCc2ccccc2)C1OCc1ccccc1 (stereo not drawn) | 35000 nM |  |  |  |  |  |  | 
C/C(=C\c1ccc(C)cn1)[C@@H]1C[C@@H]2C[C@@]2(C)CCC[C@H](C)[C@H](O)[C@@H](C)C(=O)C(C)(C)CCC(=O)O1 |  | 1.74 nM | 5.6 nM | 5.6 nM | 10.9 nM | 10.9 nM |  | 
C/C(=C\c1csc(C)n1)[C@@H]1C[C@@H]2O[C@]2(C)CCC[C@H](C)[C@H](O)[C@@H](C)C(=O)C(C)(C)[C@@H](O)CC(=O)O1 [PATUPILONE] |  | 0.13 nM | 0.31 nM | 0.31 nM | 1 nM | 1 nM | 98% | 
NCCCCCOCC1OC(OCCc2cc3ccccc3[nH]2)C(OCc2ccccc2)CC1OCc1ccccc1 (stereo not drawn) | 8400 nM |  |  |  |  |  |  | 
C/C(=C\c1ccc(C)cn1)[C@@H]1C[C@@H]2C[C@@H]2CCC[C@H](C)[C@H](O)[C@@H](C)C(=O)C(C)(C)[C@@H](O)CC(=O)O1 |  | 2.5 nM | 4.22 nM | 4.22 nM | 19.2 nM | 19.2 nM |  | 
CSc1nc(/C=C(\C)[C@@H]2C[C@@H]3C[C@H]3CCC[C@H](C)[C@H](O)[C@@H](C)C(=O)C(C)(C)CCC(=O)O2)cs1 |  | 1.2 nM | 0.8 nM | 0.8 nM | 3.2 nM | 3.2 nM |  | 
C/C(=C\c1csc(C)n1)[C@@H]1C[C@@H]2C[C@H]2CCC[C@H](C)[C@H](O)[C@@H](C)C(=O)C(C)(C)CCC(=O)O1 |  | 10.1 nM | 4.7 nM | 4.7 nM | 17.2 nM | 17.2 nM |  | 
NCCCCCCOCC1OC(OCCc2cc3ccccc3[nH]2)C(OCc2ccccc2)CC1OCc1ccccc1 (stereo not drawn) | 6600 nM |  |  |  |  |  |  | 
C/C(=C\c1csc(C)n1)[C@@H]1C[C@@H]2O[C@@H]2CCC[C@H](C)[C@H](O)[C@@H](C)C(=O)C(C)(C)[C@@H](O)CC(=O)O1 [EPOTHILONE A] |  | 2.2 nM | 5.9 nM | 5.9 nM | 20 nM | 20 nM | 76% | 
C/C(=C\c1csc(C)n1)[C@@H]1C[C@@H]2C[C@@]2(C)CCC[C@H](C)[C@H](O)[C@@H](C)C(=O)C(C)(C)CCC(=O)O1 |  | 15 nM | 5 nM | 5 nM | 52 nM | 52 nM |  | 
C/C(=C\c1ccc(C)cn1)[C@@H]1C[C@@H]2C[C@H]2CCC[C@H](C)[C@H](O)[C@@H](C)C(=O)C(C)(C)CCC(=O)O1 |  | 0.6 nM | 1.4 nM | 1.4 nM | 5.9 nM | 5.9 nM |  | 
CSc1nc(/C=C(\C)[C@@H]2C[C@@H]3O[C@]3(C)CCC[C@H](C)[C@H](O)[C@@H](C)C(=O)C(C)(C)[C@@H](O)CC(=O)O2)cs1 |  | 0.17 nM | 0.25 nM | 0.25 nM | 0.26 nM | 0.26 nM |  | 
NCCCCCOC[C@@H]1O[C@@H](OCCc2cc3ccccc3[nH]2)[C@@H](OCc2ccccc2)[C@@H](OCc2ccccc2)[C@@H]1OCc1ccccc1 | 15000 nM |  |  |  |  |  |  | 
NCCCCCOCC1CC(OCc2ccccc2)C(OCc2ccccc2)C(OCCc2cc3ccccc3[nH]2)O1 (stereo not drawn) | 47000 nM |  |  |  |  |  |  | 
C/C(=C\c1csc(C)n1)[C@@H]1C[C@@H]2C[C@@H]2CCC[C@H](C)[C@H](O)[C@@H](C)C(=O)C(C)(C)[C@@H](O)CC(=O)O1 |  | 0.25 nM | 2 nM | 2 nM | 9 nM | 9 nM |  | 
CCNC1COC(OC2C(OC)OC(C)C(NOC3CC(O)C(SC(=O)c4c(C)c(I)c(OC5OC(C)C(O)C(OC)C5O)c(OC)c4OC)C(C)O3)C2O)CC1OC (stereo not drawn) |  |  |  |  |  |  |  | 4.1 µM

Compound | IC50 (Somatostatin receptor) | IC50 (1A9) | IC50 (1A9/ptx-22 [1]) | IC50 (1A9/ptx-22 [2]) | IC50 (1A9/ptx-10 [3]) | IC50 (1A9/ptx-10 [4]) | TP [5] | K obs (Nucleic Acid)
OCCCCCNCC1OC(OCCc2cc3ccccc3[nH]2)C(OCc2ccccc2)CC1OCc1ccccc1 (stereo not drawn) | 10000 nM |  |  |  |  |  |  | 
CSc1nc(/C=C(\C)[C@@H]2C[C@@H]3C[C@@]3(C)CCC[C@H](C)[C@H](O)[C@@H](C)C(=O)C(C)(C)CCC(=O)O2)cs1 |  | 3.5 nM | 11.5 nM | 11.5 nM | 5.7 nM | 5.7 nM |  | 
CCNC1COC(OC2C(O[C@H]3C#C/C=C\C#C[C@@](C)(O)C(=C/CSSSC)/C3=C(\NC(=O)OC)C(C)=O)OC(C)C(NOC3CC(O)C(SC(=O)c4c(C)c(I)c(OC5OC(C)C(O)C(OC)C5O)c(OC)c4OC)C(C)O3)C2O)CC1OC (stereo partly drawn) |  |  |  |  |  |  |  | 0.135 µM
C/C(=C\c1ccccn1)[C@@H]1C[C@@H]2O[C@]2(C)CCC[C@H](C)[C@H](O)[C@@H](C)C(=O)C(C)(C)[C@@H](O)CC(=O)O1 |  | 0.1 nM | 0.15 nM | 0.15 nM | 1 nM | 1 nM | 79.5% | 
C/C(=C\c1csc(C)n1)[C@@H]1C[C@@H]2O[C@]2(CF)CCC[C@H](C)[C@H](O)[C@@H](C)C(=O)C(C)(C)[C@@H](O)CC(=O)O1 |  | 0.2 nM | 0.2 nM | 0.2 nM | 0.4 nM | 0.4 nM | 93% | 
OCCCCCCNCC1OC(OCCc2cc3ccccc3[nH]2)C(OCc2ccccc2)CC1OCc1ccccc1 (stereo not drawn) | 34000 nM |  |  |  |  |  |  | 
OCCCCCCNCC1OC(OCCc2cc3ccccc3[nH]2)C(OCc2ccccc2)C(OCc2ccccc2)C1OCc1ccccc1 (stereo not drawn) | 5100 nM |  |  |  |  |  |  | 
C/C(=C\c1ccc(C)cn1)[C@@H]1C[C@@H]2O[C@]2(C)CCC[C@H](C)[C@H](O)[C@@H](C)C(=O)C(C)(C)[C@@H](O)CC(=O)O1 |  | 0.15 nM | 0.15 nM | 0.15 nM | 0.6 nM | 0.6 nM | 92% | 
C/C(=C\c1ncccc1C)[C@@H]1C[C@@H]2O[C@]2(C)CCC[C@H](C)[C@H](O)[C@@H](C)C(=O)C(C)(C)[C@@H](O)CC(=O)O1 |  | > 300 nM | > 300 nM | > 300 nM | > 300 nM | > 300 nM | 0% | 
C/C(=C\c1cccc(C)n1)[C@@H]1C[C@@H]2O[C@]2(C)CCC[C@H](C)[C@H](O)[C@@H](C)C(=O)C(C)(C)[C@@H](O)CC(=O)O1 |  | 9 nM | 18 nM | 18 nM | 72 nM | 72 nM | 45% | 
CCNC1COC(OC2C(OC)OC(C)C(NOC3CC(O)C(SC(=O)c4c(C)c(Cl)c(OC5OC(C)C(O)C(OC)C5O)c(OC)c4OC)C(C)O3)C2O)CC1OC (stereo not drawn) |  |  |  |  |  |  |  | 32 µM
CCNC1COC(OC2C(OC)OC(C)C(NOC3CC(O)C(SC(=O)c4c(C)c(C)c(OC5OC(C)C(O)C(OC)C5O)c(OC)c4OC)C(C)O3)C2O)CC1OC (stereo not drawn) |  |  |  |  |  |  |  | 38 µM
NCCCCCCOC[C@@H]1O[C@@H](OCCc2cc3ccccc3[nH]2)[C@@H](OCc2ccccc2)[C@@H](OCc2ccccc2)[C@@H]1OCc1ccccc1 | 11000 nM |  |  |  |  |  |  | 
C/C(=C\c1cc(C)ccn1)[C@@H]1C[C@@H]2O[C@]2(C)CCC[C@H](C)[C@H](O)[C@@H](C)C(=O)C(C)(C)[C@@H](O)CC(=O)O1 |  | 0.1 nM | 0.1 nM | 0.1 nM | 0.36 nM | 0.36 nM | 90.3% | 
OCCCCCNCC1OC(OCCc2cc3ccccc3[nH]2)C(OCc2ccccc2)C(OCc2ccccc2)C1OCc1ccccc1 (stereo not drawn) | 14000 nM |  |  |  |  |  |  | 
CSc1nc(/C=C(\C)[C@@H]2C/C=C\CCC[C@H](C)[C@H](O)[C@@H](C)C(=O)C(C)(C)[C@@H](O)CC(=O)O2)cs1 |  | 9 nM | 28 nM | 28 nM | 22 nM | 22 nM | 92% | 
